Rows were chosen to be rich in hits. Some 2.7% of all compounds tested hit in one or more screens of this group.
BB579 growth dn: reduces growth of yeast BB579 in restrictive medium. S. cerevisiae BB579 growth, OD615, 48 h. 140,000 tested, 0.51% active. inhibition, % at 10 µM;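 active means inhibition above a set limit, 3 SD over the mean compound inhibition, cut at about 44% in these data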
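Test system: S. cerevisiae DeaD strain BB579 yeast; Medium: restrictive CSMM-D medium; Compound: one dose, 10 µM compound with 0.25% DMSO; Incubation: 4 h cell preincubation, 48 h compound exposure, 30 °C humidified; Signal: OD at 615 nm; Benchmarks: amphotericin B at 10 µg/mL as positive control.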
Phagocyt inh: inhibitors of macrophage phagocytosis; 110,000 tested, 0.07% active; J774A.1 macrophage IgG-bead phagocytosis, imaging; AID 1029; inhibition, % at 5 µM;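 active means inhibition above the mean of the plate negative controls plus 5 SD, cut at about 13% in these data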;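 further: phagocytic index as fraction of beads internalized from green versus red external bead signal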
RAM network inh: inhibitors of the yeast RAM network; S. cerevisiae dse1pr::URA3 reporter, 5-FOA growth OD615, 2 d; analog-sensitive cbk1-as2 kinase mutant strain; inhibition, % at 50 µM; 190,000 tested, 1.8% active;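 active means inhibition above a set limit, 3 SD over mean compound inhibition, cut at about 8.4% in these data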;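 further: inhibition rescues growth on 5-FOA so higher OD means more RAM inhibition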
Yeast lifespan up: yeast lifespan extension. inhibition of the nicotinamide effect, % at 10 µM. 130,000 tested, 0.68% active. AID 775. S. cerevisiae growth with nicotinamide, OD615; deaD strain in restrictive glucose medium;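 active means inhibition above a set limit, placed 3 SD over the median of all compounds, cut at about 26% in these data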
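assay system = DeaD-strain S. cerevisiae | measured by = absorbance at 615 nm | probe or stimulus = nicotinamide 1.5 mM | buffer or medium = CSMM-D glucose medium, restrictive | times = 48 h at 30 °C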
Of the large screens only hits and unclear results are named; the others gave an inactive call.

CCC(=O)Nc1ccccc1C(=O)OCC(=O)c1ccc2ccccc2c1	RAM network inh 10
O=C(Cc1cccs1)Nc1cccc(-c2ccc3nncn3n2)c1	RAM network inh 8.5 (no result: BB579 growth dn, Phagocyt inh, Yeast lifespan up)
CC1=C(C(=O)OC2CCCC2)C(c2ccc(C)o2)C2=C(CC(c3cccs3)CC2=O)N1 (configuration not stated)	none
Cc1ccnc(NC(=O)C(C)n2cc([N+](=O)[O-])cn2)c1 (configuration not stated)	none (no result: BB579 growth dn, Phagocyt inh, Yeast lifespan up)
CN1CCN(c2nc(-c3ccco3)cc(C(F)(F)F)n2)CC1	none
CCOC(=O)c1cc(-c2ccccc2)sc1NC(=O)CSc1nnnn1C	RAM network inh 8.4
CCn1cc([N+](=O)[O-])c(C(=O)Nc2nc3ccc(OC)cc3s2)n1	none (no result: BB579 growth dn, Phagocyt inh, Yeast lifespan up)
CCNc1nnc(CCn2nc(C)c(Br)c2C)s1	none (no result: BB579 growth dn, Phagocyt inh, Yeast lifespan up)
Fc1ccccc1OCC1CCCN(Cc2nc(CC3CC3)no2)C1 (configuration not stated)	none (no result: BB579 growth dn, Phagocyt inh, Yeast lifespan up)
Cc1cccc(COCC(Cc2ccccc2)N2CCN(C(=O)c3cc(Cl)cc(Cl)c3)CCC2=O)c1 (configuration not stated)	RAM network inh 11.1 (no result: Phagocyt inh)
COc1ccc(S(=O)(=O)N[C@@H](C)C(=O)OCC(=O)Nc2cc3oc4ccccc4c3cc2OC)cc1	RAM network inh 9.6
Cc1cccc(NC(=O)c2cc(NC(=O)c3ccccc3)ccc2N2CCCCC2)c1	none
CCCCN(C)S(=O)(=O)c1cc(Br)cc2c1N(C(=O)C1CC1)CC2	RAM network inh 9.2
CCCCOc1ccc2c(C)cc(=O)oc2c1OCCCC	RAM network inh 8.8 (no result: Phagocyt inh, Yeast lifespan up)
COc1cc2c(cc1NC(=O)CSc1ccccc1)oc1ccccc12	RAM network inh 11
CC1(C)CC(=NOC(=O)c2ccccc2)CC(C)(C)N1O	BB579 growth dn 74
CCN(CC)S(=O)(=O)c1ccc(C)c(NC(=S)Nc2cccc(S(=O)(=O)N3CCCCCC3)c2)c1	RAM network inh 9.0
O=C(NCc1cccnc1)c1ccc(S(=O)(=O)N2CCCCC2)cc1	Yeast lifespan up 115.5 (no result: Phagocyt inh)
Cc1ccc(C(=O)CSc2nnc(-c3c[nH]c4ccccc34)o2)cc1	none
COc1cccc(NC(=O)c2cc(C(=O)Nc3cccc(OC)c3)n(C)n2)c1	RAM network inh 11
C=CCSC(=C(C#N)C#N)c1cc2c([nH]1)CCCC2	BB579 growth dn 61, RAM network inh 11
Oc1c(CN2CCN(c3ccccn3)CC2)cc(Cl)c2cccnc12	BB579 growth dn 59
Cc1ccc2nsnc2c1NC(=O)COc1ccccc1	none (no result: BB579 growth dn, Phagocyt inh, Yeast lifespan up)
Cc1cc(SCC(=O)OCC(=O)NC(C)c2ccccc2)c(C)cc1Br (configuration not stated)	RAM network inh 10 (no result: Phagocyt inh)
CC1CCC2C(=O)N(c3cccc(OS(=O)(=O)c4ccccc4)c3)C(=O)C2C1 (configuration not stated)	RAM network inh 9.4 (no result: Phagocyt inh)
CCOC(=O)c1sc(-c2ccccc2)cc1NC(=O)CSc1nnnn1C	RAM network inh 8.4
COc1ccc(OC)c(CC(NC(C)=O)C(=O)NC2CCN(c3nc(OC)nc(OC)n3)CC2)c1 (configuration not stated)	none (no result: BB579 growth dn, Phagocyt inh, Yeast lifespan up)
CCc1ccc(/C=C/C(=O)c2cc(Br)ccc(=O)c2O)cc1	BB579 growth dn 88.6
COc1ccc(-c2nnc(SCc3nnc(-c4ccc(Cl)cc4)o3)n2-c2ccccc2)cc1	none
COc1ccc(CN(C(=O)c2ccco2)c2ccccc2)cc1	none (no result: Phagocyt inh, Yeast lifespan up)
Cc1[nH]n(-c2ccccc2)c(=O)c1/C=N/Nc1nncc(-c2ccccc2)n1	BB579 growth dn 97.7
CN(C)S(=O)(=O)c1ccc(C(=O)Nc2cc(S(=O)(=O)Nc3ccccc3Cl)ccc2N2CCCCC2)cc1	RAM network inh 8.6 (no result: Phagocyt inh)
CCN(CC)c1ccc(/C=C(\C#N)C(N)=O)cc1	none (no result: BB579 growth dn, Phagocyt inh, Yeast lifespan up)
COc1ccc(C(=O)On2c(-c3ccc(Br)cc3)nc3ccccc3c2=O)cc1	Yeast lifespan up 96.0
O=C(Oc1c(CN2CCOCC2)cc(Cl)c2cccnc12)c1ccc(F)cc1	Yeast lifespan up 28
Fc1ccc(N/N=C2/CC(c3ccccc3)Oc3ccccc32)c(F)c1 (configuration not stated)	BB579 growth dn 86
COc1ccc(-c2nc3oc4cc(OC)ccc4c(=O)c3c(=O)n2Cc2ccco2)cc1	Yeast lifespan up 27.2
O=C(N/N=C/c1coc2ccccc2c1=O)c1cn(-c2ccccc2)nc1-c1ccc(F)cc1	Yeast lifespan up 28.8
COc1ccccc1-c1cc(C(F)(F)F)nc(S(C)(=O)=O)n1	none
COc1cccc(/C=C/C(=O)Oc2ccc(C(=O)c3ccc(F)cc3)cc2)c1	RAM network inh 8.7
O=C(Oc1ccccc1)n1c(=S)oc2ccccc21	none
CCOC(=O)c1c(NC(=O)CSc2nnc(-c3ccccc3)o2)sc(C(C)=O)c1C	none
Cc1cccc(COCC(Cc2ccccc2)N2CCN(C(=O)c3ccc(Cl)c(Cl)c3)CCC2=O)c1 (configuration not stated)	RAM network inh 10.3 (no result: Phagocyt inh)
CC(C)CCn1c(=O)c(C(=O)N/N=C/c2cccc(F)c2)c(O)c2ccccc21	Yeast lifespan up 38.5

Assay outcomes (PubChem)
